22 compounds from ChEMBL document CHEMBL2440067, “Novel 3-nitro-1H-1,2,4-triazole-based piperazines and 2-amino-1,3-benzothiazoles as antichagasic agents” (Bioorg Med Chem, 2013) can be followed below.

The structures appear in SMILES notation. Where only a bound is given, the exact number is not on record here.

Series [1] can be described thus: Selectivity index, ratio of IC50 for rat L6 cells to IC50 for Leishmania donovani MHOM-ET-67/L82 amastigotes. In kind it is toxicity, cell-based. The note with it: read-out: Ratio IC50. A digest of the protocol: (§1)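 SI is the L6 myoblast IC50 divided by the IC50 against the parasite named. IC50s come from 96-well dose-response curves, each the mean of two independent assays.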

The subject of series [2] is Trypanosoma cruzi. As to the kind of experiment: Antimicrobial activity against Trypanosoma cruzi Tulahuen C4 amastigotes infected in rat L6 cells after 96 hrs by beta-galactosidase reporter gene assay. It counts as functional, organism-based. The note with it: Tulahuen C4, L6, 96 h. A digest of the protocol:
(§2)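 96-well plate growth-inhibition format. Targets were T. b. rhodesiense bloodstream trypomastigotes, T. cruzi Tulahuen C4 amastigotes inside L6 rat skeletal myoblasts, axenically cultured L. donovani MHOM-ET-67/L82 amastigotes, and L6 cells alone for cytotoxicity.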

Series [3] is described as follows: Selectivity index, ratio of IC50 for rat L6 cells to IC50 for blood stream form of Trypanosoma brucei rhodesiense STIB 900. In kind it is toxicity, cell-based. Conditions: read-out: Ratio IC50. A digest of the protocol:
as §1

For another series, the system named is L6. As to the kind of experiment: Cytotoxicity against rat L6 cells after 72 hrs by Alamar blue assay. Conditions: L6, 72 h. It counts as cell-based. A digest of the protocol: as §2
For series [4], the system named is Trypanosoma brucei rhodesiense. As to the kind of experiment: Antimicrobial activity against blood stream form of Trypanosoma brucei rhodesiense STIB 900 after 72 hrs by Alamar blue assay. Conditions: STIB 900, 72 h. In kind it is functional, organism-based. A digest of the protocol: as §2
The nature of series [5]: Selectivity index, ratio of IC50 for rat L6 cells to IC50 for Trypanosoma cruzi Tulahuen C4 amastigotes. Conditions: read-out: Ratio IC50. It counts as toxicity, cell-based. A digest of the protocol: as §1
In another series the test system is Leishmania donovani. Briefly: Antimicrobial activity against Leishmania donovani MHOM-ET-67/L82 amastigotes after 72 hrs by Alamar blue assay. In kind it is functional, organism-based. Conditions: MHOM-ET-67/L82, 72 h. A digest of the protocol: as §2
In series [6] the test system is Trypanosoma cruzi. Briefly: Ratio of banznidazole IC50 to compound IC50 for Trypanosoma cruzi Tulahuen C4 amastigotes. It counts as functional.
Series [7] is described as follows: Prodrug conversion assessed as Trypanosoma brucei brucei recombinant his-tagged nitroreductase-mediated NADH oxidization by spectrophotometric analysis. It counts as ADME. Conditions: isolated protein.

`O=[N+]([O-])c1ncn(CCCN2CCN(c3ccncc3)CC2)n1`: the figures for the selectivity ratio in [1], in series [3] and in series [5] were < 1, 115 and 17.5, respectively. Further, the IC50 with Trypanosoma cruzi [2] is 8.8 µM; in the series with L6, 154 µM; in series [4], 1.34 µM; in the series on Leishmania donovani it was > 315 µM. Moreover, the “Ratio IC50” value in the series on Trypanosoma cruzi [6] is listed as 0.2.

On to `Cl.O=C(C1CC1)N1CCN(CCCn2cnc([N+](=O)[O-])n2)CC1`, for which the selectivity ratio in [1] was < 1; in series [3], 13; in series [5], 43.1. The IC50 in the series with Trypanosoma cruzi [2] is 4.7 µM; in the series on L6, 203 µM; in series [4] it was 15.6 µM; in the series with Leishmania donovani, > 290 µM. Moreover, the “Ratio IC50” value with Trypanosoma cruzi [6] is 0.3.

Take `O=[N+]([O-])c1ncn(CCCNc2nc3ccc(Cl)cc3s2)n1`: the figures for the selectivity ratio in series [1], in [3] and in [5] were 22.7, 500 and 1720, respectively. In addition, the IC50 in the series on Trypanosoma cruzi [2] was 0.059 µM; in the series on L6 it was 102 µM; in series [4], 0.204 µM; in the series with Leishmania donovani it was 4.49 µM. In addition, in the series on Trypanosoma cruzi [6], the “Ratio IC50” value is 26.6.

Turning to `O=[N+]([O-])c1ncn(CCCNc2nc3ccccc3s2)n1`, the results for the selectivity ratio in [1], in series [3] and in [5] were 8.1, 170 and 287, respectively. Also, the concentration for half-maximal inhibition (IC50) in the series on Trypanosoma cruzi [2] came to 0.566 µM; in the series with L6 it was 162 µM; in series [4] it was 0.954 µM; in the series on Leishmania donovani, 20 µM. In the series with Trypanosoma cruzi [6], the “Ratio IC50” value came to 3.6.

`O=[N+]([O-])c1ncn(CCCCNc2nc3ccc(Cl)cc3s2)n1`: the selectivity ratio stood at 10.9 in [1], 126 in [3] and 314 in [5]. Moreover, the IC50 with Trypanosoma cruzi [2] is 0.142 µM; in the series on L6, 44.5 µM; in series [4] it was 0.355 µM; in the series with Leishmania donovani, 4.1 µM. Besides, in the series on Trypanosoma cruzi [6], the “Ratio IC50” value was 14.4.

As for `O=[N+]([O-])c1nccn1CCCNc1nc2ccc(Cl)cc2s1`, the selectivity ratio came out at 11.6 in series [1], 6.5 in series [3] and 15.3 in series [5]. Moreover, the half-maximal inhibitory concentration (IC50) in the series on Trypanosoma cruzi [2] is 3.23 µM; in the series on L6 it was 49.5 µM; in series [4] it was 7.61 µM; with Leishmania donovani, 4.27 µM. Also, the “Ratio IC50” value in the series with Trypanosoma cruzi [6] is 0.6.

For the compound `O=[N+]([O-])c1nccn1CCCNc1nc2ccccc2s1`, the selectivity ratio in series [1] stood at 15.4; in series [3] it was 3.4; in series [5] it was 36.1. Besides, the IC50 in the series with Trypanosoma cruzi [2] amounted to 4.88 µM; with L6, 176 µM; in series [4], 52.5 µM; with Leishmania donovani, 11.4 µM. Further, in the series with Trypanosoma cruzi [6], the “Ratio IC50” value is on record as 0.4.

Take `O=[N+]([O-])c1nccn1CCCCNc1nc2ccc(Cl)cc2s1`: the selectivity ratio in series [1] was 5.5; in series [3] it was 11.1; in [5] it was 24.6. Further, the IC50 in the series on Trypanosoma cruzi [2] amounted to 1.75 µM; with L6, 43 µM; in [4], 3.87 µM; in the series with Leishmania donovani, 7.3 µM. Further, the “Ratio IC50” value in the series with Trypanosoma cruzi [6] was found to be 1.2.

Take `Cl.Cl.O=[N+]([O-])c1ncn(CCCN2CCN(Cc3ccc(C(F)(F)F)cc3)CC2)n1`: the Drug metabolism in series [7] amounted to 420 nmol/min/mg. The “Ratio IC50” value with Trypanosoma cruzi [6] is listed as 4.6.

As for `Cl.Cl.O=[N+]([O-])c1ncn(CCCCN2CCN(Cc3ccc(C(F)(F)F)cc3)CC2)n1`, in series [7], the Drug metabolism worked out at 364 nmol/min/mg. The “Ratio IC50” value with Trypanosoma cruzi [6] came to 3.8.

Turning to `Cl.Cl.O=[N+]([O-])c1ncn(CCCN2CCN(c3ccc(C(F)(F)F)cc3)CC2)n1`, in [7], the Drug metabolism is given as 788 nmol/min/mg. For the same compound, in the series on Trypanosoma cruzi [6], the “Ratio IC50” value is 39.2.

As to `Cl.Cl.Cl.Cl.O=[N+]([O-])c1ncn(CCCN2CCN(Cc3ccc(Cl)c(Cl)c3)CC2)n1`, the selectivity ratio amounted to 1.4 in series [1], 42.9 in series [3] and 117 in series [5]. The half-maximal inhibitory concentration (IC50) in the series with Trypanosoma cruzi [2] came to 0.286 µM; in the series on L6, 33.5 µM; in series [4], 0.78 µM; in the series with Leishmania donovani, 23.9 µM. In addition, in the series with Trypanosoma cruzi [6], the “Ratio IC50” value is 7.1.

As for `Cc1ccc(N2CCN(CCCn3cnc([N+](=O)[O-])n3)CC2)cc1.Cl.Cl`, the selectivity ratio in series [1] was < 1; in series [3], 5.1; in series [5], 289. Besides, the IC50 with Trypanosoma cruzi [2] amounted to 0.419 µM; in the series on L6 it was 121 µM; in [4] it was 23.9 µM; in the series on Leishmania donovani it was 173 µM. In addition, in the series on Trypanosoma cruzi [6], the “Ratio IC50” value is 3.7.

Consider `Cl.Cl.N#Cc1ccccc1N1CCN(CCCn2cnc([N+](=O)[O-])n2)CC1`, for which the figures for the selectivity ratio in series [1], in series [3] and in series [5] were < 1, 10.8 and 137, respectively. In addition, the IC50 in the series with Trypanosoma cruzi [2] is 0.828 µM; in the series with L6 it was 113 µM; in [4], 10.5 µM; in the series on Leishmania donovani, 180 µM. Further, in the series on Trypanosoma cruzi [6], the “Ratio IC50” value is given as 2.5.

In the case of `COc1ccc(N2CCN(CCCn3cnc([N+](=O)[O-])n3)CC2)cc1.Cl.Cl`, the selectivity ratio is < 1 in series [1], 3.5 in series [3] and 224 in series [5]. Further, the IC50 is 0.556 µM with Trypanosoma cruzi [2], 125 µM in the series with L6, 35.6 µM in [4] and > 239 µM in the series with Leishmania donovani. Further, the “Ratio IC50” value with Trypanosoma cruzi [6] amounted to 2.8.

Turning to `COc1ccc(N2CCN(CCCn3ccnc3[N+](=O)[O-])CC2)cc1.Cl.Cl`, the selectivity ratio was < 1 in series [1], 2.2 in [3] and 4 in series [5]. Moreover, the IC50 came to 34.4 µM with Trypanosoma cruzi [2], 137 µM in the series on L6, 62.4 µM in series [4] and 186 µM with Leishmania donovani. Also, the “Ratio IC50” value with Trypanosoma cruzi [6] was found to be 0.1.

For `Cl.Cl.Cl.Cl.O=[N+]([O-])c1nccn1CCCN1CCN(Cc2ccc(Cl)c(Cl)c2)CC1`, the selectivity ratio in [1] was < 1; in [3], 7.4; in series [5] it was 8.4. Also, the IC50 was determined as 9.4 µM in the series on Trypanosoma cruzi [2], 79.2 µM in the series on L6, 10.7 µM in [4] and 150 µM in the series on Leishmania donovani. Also, the “Ratio IC50” value in the series with Trypanosoma cruzi [6] came out at 0.2.

For the compound `Cl.Cl.O=[N+]([O-])c1ncn(CCCN2CCN(c3ncccn3)CC2)n1`, the selectivity ratio in [1] is 1; in series [3], 5.2; in [5], 152. In addition, the IC50 with Trypanosoma cruzi [2] was 1.68 µM; in the series on L6 it was > 100 µM; in series [4] it was 49.6 µM; with Leishmania donovani, > 100 µM. The “Ratio IC50” value in the series on Trypanosoma cruzi [6] worked out at 0.9.

For `Cl.Cl.O=[N+]([O-])c1ncn(CCCN2CCN(c3ccccn3)CC2)n1`, the selectivity ratio in [1] is < 1; in series [3], 4.3; in [5] it was 180. Besides, the IC50 was 0.848 µM in the series with Trypanosoma cruzi [2], 153 µM in the series with L6, 35.6 µM in series [4] and > 315 µM in the series on Leishmania donovani. Moreover, in the series with Trypanosoma cruzi [6], the “Ratio IC50” value is listed as 1.9.

Regarding `Cl.Cl.Cl.Cl.O=[N+]([O-])c1ncn(CCCN2CCN(c3ccc(Cl)c(Cl)c3)CC2)n1`, the selectivity ratio in series [1] was 3.7; in series [3] it was 180; in series [5] it was 868. For the same compound, the IC50 in the series with Trypanosoma cruzi [2] amounted to 0.048 µM; in the series on L6 it was 41.7 µM; in series [4], 0.231 µM; in the series with Leishmania donovani, 11.3 µM. In addition, the “Ratio IC50” value in the series with Trypanosoma cruzi [6] came out at 32.7.

For the compound `O=C(Cn1ccnc1[N+](=O)[O-])NCc1ccccc1` [BENZNIDAZOLE], in series [7], the Drug metabolism is on record as 218 nmol/min/mg.

`CC1CS(=O)(=O)CCN1/N=C/c1ccc([N+](=O)[O-])o1` (centres undefined) [NIFURTIMOX]: the Drug metabolism in [7] turned out to be 74 nmol/min/mg.
